Measurements taken from ChEMBL document CHEMBL2146441, “2,6-Disubstituted imidazo[2,1-b][1,3,4]thiadiazoles: search for anticancer agents” (2012).

Experiments:
Format in all cases: functional
[1] = tested on: KM12; assay: Cytotoxicity against human KM12 cells assessed as cell growth at 10^-5 M after 48 hrs by SRB assay; settings: KM12, 48 h, read-out: Activity
[2] = tested on: M14; assay: Cytotoxicity against human M14 cells assessed as cell growth at 10^-5 M after 48 hrs by SRB assay; settings: M14, 48 h, read-out: Activity
[3] = tested on: UACC-257; assay: Cytotoxicity against human UACC257 cells assessed as cell growth at 10^-5 M after 48 hrs by SRB assay; settings: UACC-257, 48 h, read-out: Activity
[4] = tested on: CAKI-1; assay: Cytotoxicity against human Caki1 cells assessed as cell growth at 10^-5 M after 48 hrs by SRB assay; settings: CAKI-1, 48 h, read-out: Activity
How it was run: (§1)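 NCI-60 screen: lines kept in RPMI 1640 with 5% FBS, seeded at 5000–40,000 cells/well by doubling time, preincubated 24 h at 37 °C in 5% CO2. Time-zero plates TCA-fixed at drug addition. DMSO stocks diluted in medium, 48 h exposure. Fixation in cold TCA (final 10% adherent, 16% suspension), 0.4% SRB stain, solubilised in 10 mM Tris base, A515. Percent growth computed against control and time-zero.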

[5] = tested on: U-251; assay: Growth inhibition of human U251 cells after 48 hrs by SRB assay; settings: U-251, 48 h
How it was run: (§2)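 Adherent NCI-60 lines grown in RPMI 1640 with 5% FBS, seeded at 5000–40,000 cells/well, and preincubated 24 h at 37 °C, 5% CO2. Compound, stocked in DMSO, given either once at 10^-5 M or at five 10-fold dilutions for 48 h. Cells fixed with cold TCA (final 10%), stained with 0.4% SRB, and read at 515 nm. GI50 taken as 50% reduction in net protein increase versus time-zero and control plates.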

[6] = tested on: UACC-62; assay: Growth inhibition of human UACC62 cells after 48 hrs by SRB assay; settings: UACC-62, 48 h; for CC50: read-out: LC50 (the source's name); how it was run: as §2
[7] = tested on: ACHN; assay: Growth inhibition of human ACHN cells after 48 hrs by SRB assay; settings: for CC50: read-out: LC50 (the source's name)
How it was run: (§3)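 Same 48 h NCI-60 five-dose SRB protocol. Adherent lines were fixed with cold TCA at 10% final; suspension lines such as CCRF-CEM were fixed with 16% final TCA. Stain was 0.4% SRB in 1% acetic acid for 10 min, solubilized in 10 mM Tris base and read at 515 nm. GI50 came from log concentration–growth curves, solving [(Ti−Tz)/(C−Tz)]×100 = 50.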

[8] = tested on: DU-145; assay: Growth inhibition of human DU145 cells after 48 hrs by SRB assay; settings: DU-145, 48 h; how it was run: as §3
[9] = tested on: SW-620; assay: Cytotoxicity against human SW620 cells assessed as cell growth at 10^-7 M after 48 hrs by SRB assay; settings: SW-620, 48 h, read-out: Activity
[10] = tested on: M14; assay: Cytotoxicity against human M14 cells assessed as cell growth at 10^-7 M after 48 hrs by SRB assay; settings: M14, 48 h, read-out: Activity
[11] = tested on: UACC-257; assay: Cytotoxicity against human UACC257 cells assessed as cell growth at 10^-7 M after 48 hrs by SRB assay; settings: UACC-257, 48 h, read-out: Activity
[12] = Cytotoxicity against human RPMI8266 cells assessed as cell growth at 10^-4 M after 48 hrs by SRB assay; settings: RPMI8266, 48 h, read-out: Activity
[13] = tested on: SR; assay: Cytotoxicity against human SR cells assessed as cell growth at 10^-4 M after 48 hrs by SRB assay; settings: read-out: Activity
[14] = tested on: COLO; assay: Cytotoxicity against human COLO […] cells assessed as cell growth at 10^-4 M after 48 hrs by SRB assay; settings: read-out: Activity; how it was run: as §1
[15] = tested on: HCT-116; assay: Cytotoxicity against human HCT116 cells assessed as cell growth at 10^-4 M after 48 hrs by SRB assay; settings: HCT-116, 48 h, read-out: Activity
How it was run: (§4)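 NCI-60 five-dose screen. Cells were grown in RPMI 1640 with 5% FBS and seeded at 5000–40,000 cells/well according to doubling time. They were pre-incubated 24 h at 37 °C in 5% CO₂, and time-zero (Tz) plates were TCA-fixed at drug addition. Five 10-fold dilutions of DMSO stock were applied for 48 h. Read-out was SRB staining, 515 nm absorbance, with percent growth calculated versus Tz and untreated control.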

[16] = tested on: HCT-15; assay: Cytotoxicity against human HCT15 cells assessed as cell growth at 10^-4 M after 48 hrs by SRB assay; settings: HCT-15, 48 h, read-out: Activity; how it was run: as §4
[17] = tested on: IGROV-1; assay: Cytotoxicity against human IGROV1 cells assessed as cell growth at 10^-4 M after 48 hrs by SRB assay; settings: IGROV-1, 48 h, read-out: Activity; how it was run: as §4
[18] = tested on: MDA-MB-231; assay: Cytotoxicity against human MDA-MB-231 cells assessed as cell growth at 10^-4 M after 48 hrs by SRB assay; settings: MDA-MB-231, 48 h, read-out: Activity
[19] = tested on: MDA-MB-231; assay: Growth inhibition of human MDA-MB-231 cells after 48 hrs by SRB assay; settings: MDA-MB-231, 48 h; how it was run: as §2
[20] = tested on: NCI-H522; assay: Cytotoxicity against human NCI-H522 cells assessed as cell growth at 10^-8 M after 48 hrs by SRB assay; settings: NCI-H522, 48 h, read-out: Activity
[21] = tested on: DU-145; assay: Cytotoxicity against human DU145 cells assessed as cell growth at 10^-8 M after 48 hrs by SRB assay; settings: DU-145, 48 h, read-out: Activity; how it was run: as §1
[22] = tested on: BT-549; assay: Cytotoxicity against human BT549 cells assessed as cell growth at 10^-8 M after 48 hrs by SRB assay; settings: BT-549, 48 h, read-out: Activity; how it was run: as §1
[23] = tested on: T47D; assay: Cytotoxicity against human T47D cells assessed as cell growth at 10^-8 M after 48 hrs by SRB assay; settings: read-out: Activity
[24] = Cytotoxicity against human […] cells assessed as cell growth at 10^-6 M after 48 hrs by SRB assay; settings: 48 h, read-out: Activity
[25] = tested on: HOP-62; assay: Cytotoxicity against human HOP62 cells assessed as cell growth at 10^-6 M after 48 hrs by SRB assay; settings: HOP-62, 48 h, read-out: Activity; how it was run: as §4
[26] = tested on: NCI-H226; assay: Cytotoxicity against human NCI-H226 cells assessed as cell growth at 10^-6 M after 48 hrs by SRB assay; settings: NCI-H226, 48 h, read-out: Activity
[27] = tested on: HT-29; assay: Cytotoxicity against human HT-29 cells assessed as cell growth at 10^-6 M after 48 hrs by SRB assay; settings: HT-29, 48 h, read-out: Activity; how it was run: as §4
[28] = tested on: CCRF-CEM; assay: Growth inhibition of human CCRF-CEM cells after 48 hrs by SRB assay; settings: for CC50: read-out: LC50 (the source's name); how it was run: as §3
[29] = tested on: HCT-15; assay: Growth inhibition of human HCT15 cells after 48 hrs by SRB assay; settings: HCT-15, 48 h; for CC50: read-out: LC50 (the source's name); how it was run: as §2

## COc1ccc(-c2nn3cc(-c4cccc(N)c4)nc3s2)cc1
[1]
  growth at 10 µM: 37%
[2]
  growth at 10 µM: 34%
[3]
  growth at 10 µM: 63%
[4]
  growth at 10 µM: 2%
[5]
  GI50: 7.65 µM
  LC50: > 100 µM
  TGI: 52.1 µM
[6]
  GI50: 2.92 µM
  TGI: 24.4 µM
  CC50: > 100 µM
[7]
  GI50: 4.5 µM
  TGI: 21.8 µM
  CC50: 91.3 µM
[8]
  GI50: 6.79 µM
  LC50 (lethal concentration 50): > 100 µM
  TGI: 31.7 µM
[9]
  growth at 0.1 µM: 95%
[10]
  growth at 0.1 µM: 101%
[11]
  growth at 0.1 µM: 109%
[12]
  growth at 100 µM: -8%
[13]
  growth at 100 µM: 23%
[14]
  growth at 100 µM: -56%
[15]
  growth at 100 µM: -91%
[16]
  growth at 100 µM: 1%
[17]
  growth at 100 µM: -18%
[18]
  growth at 100 µM: -35%
[19]
  GI50: 1.58 µM
  LC50 (concentration killing 50% of cells present at time zero): > 100 µM
  TGI: 13.2 µM
[20]
  growth at 0.01 µM: 82%
[21]
  growth at 0.01 µM: 101%
[22]
  growth at 0.01 µM: 102%
[23]
  growth at 0.01 µM: 97%
[24]
  growth at 1 µM: 55%
[25]
  growth at 1 µM: 84%
[26]
  growth at 1 µM: 58%
[27]
  growth at 1 µM: 88%
[28]
  GI50: 1.77 µM
  TGI: > 100 µM
  CC50: > 100 µM
[29]
  GI50: 5.26 µM
  TGI: > 100 µM
  CC50: > 100 µM

## COc1ccc(-c2nn3cc(-c4ccc(O)cc4O)nc3s2)cc1
[1]
  growth at 10 µM: 21%
[2]
  growth at 10 µM: 17%
[3]
  growth at 10 µM: 36%
[4]
  growth at 10 µM: 8%
[5]
  GI50: 1.7 µM
  LC50: > 100 µM
  TGI: 4.48 µM
[6]
  GI50: 3.47 µM
  TGI: 17.7 µM
  CC50: 59.4 µM
[7]
  GI50: 3.52 µM
  TGI: > 100 µM
  CC50: > 100 µM
[8]
  GI50: 4.37 µM
  LC50 (lethal concentration 50): > 100 µM
  TGI: > 100 µM
[9]
  growth at 0.1 µM: 96%
[10]
  growth at 0.1 µM: 96%
[11]
  growth at 0.1 µM: 92%
[12]
  growth at 100 µM: 3%
[13]
  growth at 100 µM: -35%
[14]
  growth at 100 µM: -27%
[15]
  growth at 100 µM: -55%
[16]
  growth at 100 µM: 4%
[17]
  growth at 100 µM: -7%
[18]
  growth at 100 µM: -19%
[19]
  GI50: 1.37 µM
  TGI: 3.57 µM
[20]
  growth at 0.01 µM: 89%
[21]
  growth at 0.01 µM: 106%
[22]
  growth at 0.01 µM: 94%
[23]
  growth at 0.01 µM: 104%
[24]
  growth at 1 µM: 69%
[25]
  growth at 1 µM: 81%
[26]
  growth at 1 µM: 61%
[27]
  growth at 1 µM: 86%
[28]
  GI50: 5.08 µM
  TGI: > 100 µM
  CC50: > 100 µM
[29]
  GI50: 5.13 µM
  TGI: > 100 µM
  CC50: > 100 µM
